In ChEMBL document CHEMBL3526127, “Absorption, elimination, and metabolism of CS-1036, a novel α-amylase inhibitor in rats and monkeys, and the relationship between gastrointestinal distribution and suppression of glucose absorption” (Drug Metab Dispos, 2013):

Columns and labels:
Conditions in all cases: in vivo
[1] = Drug excretion in F344 rat urine at 1 mg/kg, iv administered as single dose after 0 to 168 hrs by scintillation counting method; format: ADME, organism-based; design: dose 1 mg/kg, route intravenous
Summary of the method: (§1)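 Fasted F344 rats (152–156 g iv via tail vein; 154–159 g oral; n = 4) received [14C]-labelled drug at 1 mg/kg (41.9 µCi/kg). Animals were kept in metabolic cages; urine and feces were collected to 168 h, and expired CO2 was trapped in 2-aminoethanol/2-methoxyethanol (1:1) to 48 h. Samples were counted by liquid scintillation (feces homogenized). Results are % of dose, mean ± S.D.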

[2] = Drug excretion in F344 rat feces at 1 mg/kg, po administered as single dose after 0 to 48 hrs by scintillation counting method; format: ADME, organism-based; design: dose 1 mg/kg, route oral; summary of the method: as §1
[3] = Tmax in cynomolgus monkey at 3 mg/kg, po administered as single dose by LC-MS/MS method; format: ADME, organism-based, Macaca fascicularis; design: dose 3 mg/kg, route oral
Summary of the method: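 Male F344 rats (146–185 g) and male cynomolgus monkeys (3.48–4.29 kg), n = 4 each, fasted overnight, received single iv or oral doses of 0.3, 1.0, 3.0 or 10.0 mg/kg. Monkeys had 2-week washouts between doses. Plasma was sampled to 48 h and assayed by LC-MS/MS with deuterated internal standard. Noncompartmental analysis: tmax observed; t1/2 by regression on ≥3 terminal log points; Vss = dose·AUMC/(AUC0–inf)²; Foral = oral/iv AUC0–inf at the same dose.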

SMILES | Drug excretion [1] [%] | Drug excretion [2] [%] | Tmax [3] [h]
C[C@H]1O[C@@H](O[C@H]2[C@H](O)[C@@H](O)[C@@H](O[14C@H]3[14C@H](O)[14CH2]N[14C@@H]3[14CH2]O)O[C@@H]2CO)[C@H](O)[C@@H](O)[C@@H]1O | 77.21 | 77.59 | 
C[C@H]1O[C@@H](O[C@H]2[C@H](O)[C@@H](O)[C@@H](O[C@H]3[C@H](O)CN[C@@H]3CO)O[C@@H]2CO)[C@H](O)[C@@H](O)[C@@H]1O |  |  | 1.75
